Measured values reported in ChEMBL document CHEMBL3525926, “CYP2C9-mediated metabolic activation of losartan detected by a highly sensitive cell-based screening assay” (Drug Metab Dispos, 2011).

What was measured:
Assay type in all cases: ADME, cell-based
Details in all cases: hepg2, 24 h
Cytochrome P450 2C9 [1] = target: T1, Cytochrome P450 2C9 (Homo sapiens, UniProt P11712); test: Metabolic activation assessed as CYP2C9 activation-induced cytotoxicity in human HepG2 cells transfected with human AdCYP2C9 at MOI 10 for 2 days in presence of siNrf2 at 25 to 100 uM after 24 hrs by WST-8 assay
T1 sequence (P11712 whole entry): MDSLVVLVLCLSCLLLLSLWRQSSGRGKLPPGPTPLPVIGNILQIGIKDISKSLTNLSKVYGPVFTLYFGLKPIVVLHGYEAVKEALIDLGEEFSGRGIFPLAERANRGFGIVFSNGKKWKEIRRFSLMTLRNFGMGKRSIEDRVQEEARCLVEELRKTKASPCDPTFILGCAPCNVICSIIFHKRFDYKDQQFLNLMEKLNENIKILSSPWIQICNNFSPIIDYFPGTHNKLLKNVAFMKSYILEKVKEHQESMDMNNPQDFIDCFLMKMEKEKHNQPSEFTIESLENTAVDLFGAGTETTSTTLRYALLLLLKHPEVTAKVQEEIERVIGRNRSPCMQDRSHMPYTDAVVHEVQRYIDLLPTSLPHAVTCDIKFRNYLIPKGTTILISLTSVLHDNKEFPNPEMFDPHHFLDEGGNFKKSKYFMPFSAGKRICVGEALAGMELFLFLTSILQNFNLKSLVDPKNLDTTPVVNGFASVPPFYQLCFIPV

Cytochrome P450 2C9 [2] = target: T1, Cytochrome P450 2C9; test: Metabolic activation assessed as CYP2C9 activation-induced cytotoxicity in human HepG2 cells transfected with human AdCYP2C9 at MOI 10 for 2 days in presence of siNrf2 at 50 to 200 uM after 24 hrs by WST-8 assay
Method in brief: (§1)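 HepG2 cells reverse-transfected with 10 nM siNrf2 at seeding (1.0×10^4 cells/well), incubated 24 h, then infected with CYP2C9-expressing adenovirus (AdGFP as control) at MOI 10 for 2 days in 5% FBS medium. Drugs added for 24 h. Viability read by WST-8 (absorbance 450 nm) or CellTiter-Glo ATP luminescence. Expressed as % of untreated cells; means ± S.D., n = 3; two-tailed t test versus AdGFP cells.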

Cytochrome P450 2C9 [3] = target: T1, Cytochrome P450 2C9; test: Metabolic activation assessed as CYP2C9 activation-induced cytotoxicity in human HepG2 cells transfected with human AdCYP2C9 at MOI 10 for 2 days in presence of siScramble at 25 to 100 uM after 24 hrs by ATP assay
Method in brief: (§2)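 HepG2 cells reverse-transfected with 10 nM scrambled control siRNA at seeding (1.0×10^4 cells/well), then after 24 h infected with CYP2C9-expressing adenovirus (AdGFP control) at MOI 10 for 2 days. Drugs added for 24 h. Viability by CellTiter-Glo ATP luminescence, as % of untreated cells; means ± S.D., n = 3; two-tailed t test versus AdGFP cells.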

Cytochrome P450 2C9 [4] = target: T1, Cytochrome P450 2C9; test: Metabolic activation assessed as CYP2C9 activation-induced cytotoxicity in human HepG2 cells transfected with human AdCYP2C9 at MOI 10 for 2 days in presence of siNrf2 at 25 to 75 uM after 24 hrs by WST-8 assay; method in brief: as §1
Cytochrome P450 2C9 [5] = target: T1, Cytochrome P450 2C9; test: Metabolic activation assessed as CYP2C9 activation-induced cytotoxicity in human HepG2 cells transfected with human AdCYP2C9 at MOI 10 for 2 days in presence of siScramble at 50 to 200 uM after 24 hrs by ATP assay; method in brief: as §2
Cytochrome P450 2C9 [6] = target: T1, Cytochrome P450 2C9; test: Metabolic activation assessed as CYP2C9 activation-induced cytotoxicity in human HepG2 cells transfected with human AdCYP2C9 at MOI 10 for 2 days in presence of siNrf2 at 100 to 200 uM after 24 hrs by WST-8 assay; method in brief: as §1
Cytochrome P450 2C9 [7] = target: T1, Cytochrome P450 2C9; test: Metabolic activation assessed as CYP2C9 activation-induced cytotoxicity in human HepG2 cells transfected with human AdCYP2C9 at MOI 10 for 2 days in presence of siNrf2 at 50 to 200 uM after 24 hrs by ATP assay; method in brief: as §1
Cytochrome P450 2C9 [8] = target: T1, Cytochrome P450 2C9; test: Metabolic activation assessed as CYP2C9 activation-induced cytotoxicity in human HepG2 cells transfected with human AdCYP2C9 at MOI 10 for 2 days in presence of siNrf2 at 100 uM after 24 hrs by WST-8 assay; method in brief: as §1

| SMILES | Activity (Cytochrome P450 2C9 [1]) | other results |
| --- | --- | --- |
| CCCCc1nc(Cl)c(C(=O)O)n1Cc1ccc(-c2ccccc2-c2nn[nH]n2)cc1 [CARBOXYLIC ACID METABOLITE] | Non-toxic |  |
| CCCCc1ncc(/C=C(\Cc2cccs2)C(=O)O)n1Cc1ccc(C(=O)O)cc1 [EPROSARTAN] | Toxic |  |
| CCCC(CCC)C(=O)O [VALPROIC ACID] |  | Activity (Cytochrome P450 2C9 [2]): Non-toxic |
| CN(C/C=C/C#CC(C)(C)C)Cc1cccc2ccccc12 [TERBINAFINE] | Toxic | Activity (Cytochrome P450 2C9 [3]): Toxic |
| CCCCC1=NC2(CCCC2)C(=O)N1Cc1ccc(-c2ccccc2-c2nnn[nH]2)cc1 [IRBESARTAN] | Toxic |  |
| CC(C)C(=O)Nc1ccc([N+](=O)[O-])c(C(F)(F)F)c1 [FLUTAMIDE] |  | Activity (Cytochrome P450 2C9 [4]): Non-toxic |
| Cc1ccc(-c2nc3ccc(C)cn3c2CC(=O)N(C)C)cc1 [ZOLPIDEM] | Toxic |  |
| O=C(O)COc1ccc(C(=O)c2cccs2)c(Cl)c1Cl [TICRYNAFEN] |  | Activity (Cytochrome P450 2C9 [5]): Non-toxic; Activity (Cytochrome P450 2C9 [6]): Toxic; Activity (Cytochrome P450 2C9 [7]): Toxic |
| CC(C)n1c(/C=C/C(O)CC(O)CC(=O)O)c(-c2ccc(F)cc2)c2ccccc21 (stereo not drawn) [FLUVASTATIN] |  | Activity (Cytochrome P450 2C9 [8]): Toxic; Activity (Cytochrome P450 2C9 [2]): Non-toxic |
| CCCCC(=O)N(Cc1ccc(-c2ccccc2-c2nnn[nH]2)cc1)[C@H](C(=O)O)C(C)C [VALSARTAN] | Toxic |  |
| CCCc1nc2c(C)cc(-c3nc4ccccc4n3C)cc2n1Cc1ccc(-c2ccccc2C(=O)O)cc1 [TELMISARTAN] | Toxic |  |
| CCCCc1nc(Cl)c(C=O)n1Cc1ccc(-c2ccccc2-c2nn[nH]n2)cc1 | Non-toxic |  |
| CCCCc1nc(Cl)c(CO)n1Cc1ccc(-c2ccccc2-c2nn[nH]n2)cc1 [LOSARTAN] | Toxic | Activity (Cytochrome P450 2C9 [3]): Non-toxic |
